Data on 15 compounds can be found in ChEMBL document CHEMBL1145957 (J Med Chem, 2003).

Assay [1] relates to Trypanosoma brucei. The experiment in a line: Minimum effective concentration in vitro against the bloodstream trypomastigote form of Trypanosoma brucei. The format is functional. The note with it: read-out: MEC. Summed up: (§1)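 T. brucei brucei AnTat 1.9 bloodstream forms kept cell-free at 10⁵ trypanosomes/mL. Drug added in 10-fold dilutions, 50 to 0.01 μM final, 16 replicates per dilution and control. Incubated 48 h at 37 °C, 5% CO2.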

The subject of assay [2] is Leishmania infantum. Briefly: In vitro percent inhibition against mouse peritoneal macrophages infected with Leishmania infantum at 6.2 uM concentration. The assay is classed as functional. Summed up: (§2)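 Primary mouse peritoneal macrophages seeded at 30 000 cells/well. After 24 h, spleen-derived L. infantum (MOHM/MA BE/67) amastigotes added at a 10:1 infection ratio with 2-fold drug dilutions. Incubated 5 days at 37 °C, 5% CO2; uninfected cultures treated in parallel. Total parasite load or infected-macrophage count scored microscopically on Wright-stained slides, versus untreated controls.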

Assay [3] concerns Trypanosoma cruzi. Briefly: In vitro percent inhibition against mouse peritoneal macrophages infected with Trypanosoma cruzi at 6.2 uM concentration. The assay is classed as functional. The method in brief:
(§3)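 Mouse peritoneal macrophages seeded at 30 000 cells/well. After 24 h, about 100 000 T. cruzi Tulahen CL2 trypomastigotes per well added with 2-fold drug dilutions. Incubated 4 days at 37 °C, 5% CO2; uninfected cultures treated alike. Reduction of total parasite load (free trypomastigotes plus intracellular amastigotes) versus untreated controls scored microscopically.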

Assay [4] has as its system Leishmania infantum. Briefly: In vitro percent inhibition against mouse peritoneal macrophages infected with Leishmania infantum at 25 uM concentration. The format is functional. Summed up: as §2
For assay [5], the system named is Trypanosoma cruzi. The experiment in a line: In vitro percent inhibition against mouse peritoneal macrophages infected with Trypanosoma cruzi at 3.1 uM concentration. The assay is classed as functional. The method in brief:
as §3

Assay [6] concerns Trypanosoma cruzi. The experiment in a line: In vitro percent inhibition against mouse peritoneal macrophages infected with Trypanosoma cruzi at 25 uM concentration. The format is functional. The method in brief:
as §3

Assay [7] has as its system Leishmania infantum. Briefly: In vitro percent inhibition against mouse peritoneal macrophages infected with Leishmania infantum at 12.5 uM concentration. The assay is classed as functional. Summed up:
as §2

Assay [8] relates to Trypanosoma cruzi. The experiment in a line: In vitro percent inhibition against mouse peritoneal macrophages infected with Trypanosoma cruzi at 12.5 uM concentration. The format is functional. Summed up:
as §3

Assay [9] deals with Leishmania infantum. The experiment in a line: In vitro percent inhibition against mouse peritoneal macrophages infected with Leishmania infantum at 3.1 uM concentration. The assay is classed as functional. Summed up:
as §2

Assay [10] concerns Homo sapiens (MRC-5 cells). The experiment in a line: Concentration that cause cytotoxicity at 25 uM concentration.
In assay [11] the test system is Trypanosoma brucei. Briefly: Effective concentration in vitro against the bloodstream trypomastigote form of Trypanosoma brucei. The format is functional, organism-based. Summed up:
as §1

The subject of assay [12] is Homo sapiens (MRC-5 cells). Briefly: Concentration that cause cytotoxicity at 12.5 uM concentration.
In assay [13] the test system is Homo sapiens (MRC-5 cells). The experiment in a line: Concentration that cause cytotoxicity at 6.2 uM concentration.
The test system of assay [14] is Trypanosoma cruzi. Briefly: Percent inhibition in vitro against intracellular form of Trypanosoma cruzi at 3 uM concentration. The format is functional. The method in brief: (§4)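 T. cruzi Y strain (MHOM/BR/OO/Y) trypomastigotes, grown in L6 myoblast cultures, infect mouse peritoneal macrophages in medium with drug from 90 to 3 μM. Incubation 72 h at 37 °C. Activity read as percent of infected macrophages in treated cultures.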

The test system of assay [15] is Trypanosoma cruzi. Briefly: Effective dose against Trypanosoma cruzi. The assay is classed as functional.
Assay [16] relates to Trypanosoma cruzi. The experiment in a line: Percent inhibition in vitro against intracellular form of Trypanosoma cruzi at 30 uM concentration. The assay is classed as functional. The method in brief: as §4
Assay [17] deals with Trypanosoma cruzi. The experiment in a line: Percent inhibition in vitro against intracellular form of Trypanosoma cruzi at 10 uM concentration. The assay is classed as functional. The method in brief: as §4
Assay [18] deals with Trypanosoma cruzi. Briefly: Percent inhibition in vitro against intracellular form of Trypanosoma cruzi at 90 uM concentration. The format is functional. The method in brief:
as §4

The test system of assay [19] is Homo sapiens (MRC-5 cells). The experiment in a line: Concentration that cause cytotoxicity at 6.2 uM concentration in human MRC-5 cells.
The subject of assay [20] is Homo sapiens (MRC-5 cells). Briefly: Concentration that cause cytotoxicity at 3.1 uM concentration in human MRC-5 cells.
Assay [21] concerns Homo sapiens (MRC-5 cells). The experiment in a line: Concentration that cause cytotoxicity at 25 uM concentration in human MRC-5 cells.
Assay [22] relates to Homo sapiens (MRC-5 cells). Briefly: Concentration that cause cytotoxicity at 12.5 uM concentration in human MRC-5 cells.
Assay [23] deals with Homo sapiens (MRC-5 cells). The experiment in a line: Concentration that cause cytotoxicity at 3.1 uM concentration.
Assay [24] concerns Trypanosoma cruzi. The experiment in a line: In vitro percent inhibition against mouse peritoneal macrophages infected with Trypanosoma cruzi at 25 uM concentration; Toxic for macrophage. The assay is classed as functional, organism-based. Summed up:
as §3

The test system of assay [25] is Leishmania infantum. The experiment in a line: In vitro percent inhibition against mouse peritoneal macrophages infected with Leishmania infantum at 25 uM concentration; Toxic for macrophage. The format is functional, organism-based. Summed up: as §2
For assay [26], the system named is Homo sapiens (MRC-5 cells). Briefly: Concentration that cause cytotoxicity at 1.5 uM concentration.
The next assay relates to Leishmania donovani. Briefly: Percent inhibition in vitro against intracellular form of Leishmania donovani at 90 uM concentration. The assay is classed as functional. Summed up: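 Hamster-spleen-derived L. donovani (MHOM/ET/67/L82) amastigotes infect mouse peritoneal macrophages in chamber slides. Infected cells kept with drug across 90–3 μM in quadruplicate for 7 days at 37 °C. Activity taken as percentage of macrophages cleared of amastigotes; sodium stibogluconate served as positive control.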

Turning to `Cn1c([N+](=O)[O-])cnc1-c1nnc(NC(=O)C(F)(F)F)s1`, the minimal effective concentration with Trypanosoma brucei [1] came to 31 µM.
The term inhibition denotes the drop in the measured response relative to a control, in per cent. Regarding `Cn1c([N+](=O)[O-])cnc1-c1nnc(NC(=O)CCCC(=O)NC2C(O)OC(CO)C(O)C2O)s1` (centres undefined), the inhibition at 6.2 µM with Leishmania infantum [2] came out at 0%; in the assay on Trypanosoma cruzi [3], 60%. In addition, the inhibition at 25 µM came to 0% in the assay on Leishmania infantum [4] and 99% with Trypanosoma cruzi [6]. Moreover, the inhibition at 3.1 µM was 20% in the assay on Trypanosoma cruzi [5] and 0% in the assay on Leishmania infantum [9]. For the same compound, the inhibition at 12.5 µM stood at 0% in the assay on Leishmania infantum [7] and 99% with Trypanosoma cruzi [8].
A word on the EC50: it is the midpoint of the concentration-response curve. Take `CC(=O)Nc1nnc(-c2ncc([N+](=O)[O-])n2C)s1`: the inhibition at 6.2 µM stood at 0% in the assay on Leishmania infantum [2], 99% in the assay on Trypanosoma cruzi [3] and 0% in assay [13]. For the same compound, the inhibition at 25 µM in [10] was found to be 0%; in the assay on Leishmania infantum [4], 40%; in the assay with Trypanosoma cruzi [6], 99%. In addition, the inhibition at 3.1 µM with Trypanosoma cruzi [5] was found to be 99%; in the assay with Leishmania infantum [9], 0%. The inhibition at 12.5 µM with Leishmania infantum [7] came out at 40%; in the assay on Trypanosoma cruzi [8], 99%; in assay [12] it was 0%. In the assay on Trypanosoma brucei [1], the minimal effective concentration was 1.6 µM. This compound also gave an EC50 in the assay with Trypanosoma brucei [11] of 200 nM.
`Cn1c([N+](=O)[O-])cnc1/C=N/N=C(/N)S` yielded an inhibition at 3 µM in the assay on Trypanosoma cruzi [14] of 54%. Further, in the assay on Trypanosoma cruzi [15], the ED50 was found to be 3.3 µM. Also, the inhibition at 30 µM in the assay with Trypanosoma cruzi [16] was determined as 93%. Besides, in the assay with Trypanosoma cruzi [17], the inhibition at 10 µM came out at 71%. The compound further displayed an inhibition at 90 µM with Trypanosoma cruzi [18] of 99%.
In the case of `Cc1nc(-c2nnc(N)s2)n(C)c1[N+](=O)[O-]`, in the assay on Trypanosoma brucei [1], the minimal effective concentration is over 41 µM. In the assay with Trypanosoma brucei [11], this compound gave a 50% effective concentration (EC50) of over 41000 nM.
As a reminder, the Inhibition is the change of the read-out against control, counted positive when it falls. High values mean a response far below the control, low ones a response near the control. Turning to `NC(=O)N/N=C/c1ccc([N+](=O)[O-])o1` [NITROFURAZONE], the inhibition at 6.2 µM came out at 0% with Leishmania infantum [2] and 40% with Trypanosoma cruzi [3]. The Inhibition in assay [19], in assay [20], in [21] and in [22] was 0% each time. Also, the results for the inhibition at 25 µM with Leishmania infantum [4] and in the assay on Trypanosoma cruzi [6] were 0% and 99%, respectively. Also, in the assay with Trypanosoma brucei [1], the minimal effective concentration came to 5 µM.
`Cn1c([N+](=O)[O-])cnc1S(C)(=O)=O`: the inhibition at 6.2 µM in the assay with Leishmania infantum [2] and in the assay on Trypanosoma cruzi [3] was 0% each time. The inhibition at 3.1 µM in [23] is 28%; in the assay with Trypanosoma cruzi [5], 0%; in the assay on Leishmania infantum [9], 0%. This compound also had an inhibition at 25 µM in assay [10] of 85%. In addition, the inhibition result in the assay on Trypanosoma cruzi [24] and in the assay on Leishmania infantum [25] was “Toxic for macrophage” each time. This compound yielded an inhibition at 1.5 µM in assay [26] of 21%. Moreover, the values for the inhibition at 12.5 µM (in the assay on Leishmania infantum [7]; in the assay with Trypanosoma cruzi [8]; in assay [12]) were 0%, 0% and 29%, respectively. Besides, the minimal effective concentration with Trypanosoma brucei [1] was over 49 µM. The midpoint of the response with Trypanosoma brucei [11], the EC50, lay at 8000 nM.
In the case of `Cn1c(-c2nnc(N)s2)nc(C(F)(F)F)c1[N+](=O)[O-]`, in the assay on Trypanosoma brucei [1], the minimal effective concentration was over 34 µM. In the assay on Trypanosoma brucei [11], this compound returned an EC50 of 25000 nM.
In the case of `Nc1nnc(-c2ccc([N+](=O)[O-])o2)o1`, the minimal effective concentration with Trypanosoma brucei [1] was over 51 µM.
Regarding `Cn1c(-c2nnc(N)s2)nc(N2CCCCC2)c1[N+](=O)[O-]`, the inhibition at 30 µM with Trypanosoma cruzi [16] came to 3%. The inhibition at 90 µM in the assay on Leishmania donovani amounted to 0%; with Trypanosoma cruzi [18] it was 41%. Also, the inhibition at 10 µM in the assay with Trypanosoma cruzi [17] is 0%.
As for `Cn1c(-c2nnc(N)s2)nc(Sc2ccccc2)c1[N+](=O)[O-]`, the inhibition at 6.2 µM (in the assay with Leishmania infantum [2]; with Trypanosoma cruzi [3]; in assay [13]) was 0% throughout. The figures for the inhibition at 25 µM (in assay [10]; with Leishmania infantum [4]; in the assay on Trypanosoma cruzi [6]) were 40%, 0% and 80%, respectively. The inhibition at 3.1 µM in the assay with Trypanosoma cruzi [5] and in the assay on Leishmania infantum [9] was 0% throughout. The inhibition at 12.5 µM in the assay with Leishmania infantum [7] was 0%; in the assay on Trypanosoma cruzi [8], 60%; in [12], 3%.
Turning to `N/C(S)=N/N=C/c1ccc([N+](=O)[O-])s1`, the inhibition at 6.2 µM in the assay on Leishmania infantum [2] was 0%; with Trypanosoma cruzi [3], 40%; in assay [13] it was 0%. In assay [23], this compound yielded an inhibition at 3.1 µM of 0%. The inhibition at 25 µM is 0% in assay [10], 40% in the assay on Leishmania infantum [4] and 90% with Trypanosoma cruzi [6]. Moreover, testing at 12.5 µM in assay [12] gave an inhibition of 0%.
Turning to `Cc1ccc(C(=O)Nc2ccc(S(=O)(=O)O)c3cc(S(=O)(=O)O)cc(S(=O)(=O)O)c23)cc1NC(=O)c1cccc(NC(=O)Nc2cccc(C(=O)Nc3cc(C(=O)Nc4ccc(S(=O)(=O)O)c5cc(S(=O)(=O)O)cc(S(=O)(=O)O)c45)ccc3C)c2)c1` [SURAMIN], the minimal effective concentration in the assay with Trypanosoma brucei [1] was 0.8 µM. Moreover, in the assay with Trypanosoma brucei [11], the EC50 came to 20 nM.
In the case of `Nc1nnc(-c2ccc([N+](=O)[O-])o2)s1`, the inhibition at 6.2 µM in the assay with Leishmania infantum [2] was found to be 0%; in the assay on Trypanosoma cruzi [3], 95%; in assay [13], 0%. The compound further registered an inhibition at 3.1 µM in assay [23] of 0%. The inhibition at 25 µM amounted to 4% in [10] and 40% in the assay with Leishmania infantum [4]. This compound also showed an inhibition at 12.5 µM in assay [12] of 0%.
Regarding `Cn1c(-c2nnc(N)s2)nc(Br)c1[N+](=O)[O-]`, the minimal effective concentration in the assay with Trypanosoma brucei [1] was 3.3 µM. Moreover, in the assay on Trypanosoma brucei [11], the EC50 is 500 nM.
